Measurements taken from ChEMBL document CHEMBL1145421, “Discovery of novel antitumor antimitotic agents that also reverse tumor resistance” (J Med Chem, 2007).
Activity calls are given as the source filed them. The rule behind the calls is not given here.

Legend:
HL-60 [1] = experiment: Growth inhibition of HL60 cells; assay type: functional; settings: Homo sapiens
PC-3 = experiment: Growth inhibition of PC3 cells; assay type: functional; settings: Homo sapiens
SR = experiment: Growth inhibition of SR cells; assay type: functional; settings: Homo sapiens
NCI-H460 = experiment: Growth inhibition of NCI-H460 cells; assay type: functional; settings: Homo sapiens
A549 = experiment: Growth inhibition of A549 cells; assay type: functional; settings: Homo sapiens
MOLT-4 = experiment: Growth inhibition of MOLT4 cells; assay type: functional; settings: Homo sapiens
Malme-3M = experiment: Growth inhibition of MALME-3M cells; assay type: functional; settings: Homo sapiens
Bos taurus = organism: Bos taurus; experiment: Reduction of bovine brain tubulin polymerization
Method in brief: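 Bovine brain tubulin was purified by three assembly/disassembly cycles followed by ion exchange. Tubulin at 67 μM (2.5 mg/mL) in 1 M glutamate, pH 6.6, with 4% DMSO was preincubated with compound (2–20 μM) or ethanol for 15 min at 0 °C. Then 0.5 mM GTP was added, samples were warmed to 37 °C, and A340 was followed for about 60 min.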

M14 = experiment: Growth inhibition of M14 cells; assay type: functional; settings: Homo sapiens
MCF7 [2] = experiment: Induction of microtubule loss in MCF7 cells after 24 hrs; assay type: functional, cell-based; settings: Homo sapiens
HCT-15 = experiment: Growth inhibition of HCT15 cells; assay type: functional; settings: Homo sapiens
UO-31 = experiment: Growth inhibition of UO31 cells; assay type: functional; settings: Homo sapiens
A10 = experiment: Induction of microtubule loss in rat A10 cells after 24 hrs; assay type: functional, cell-based
Method in brief: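 Rat A-10 smooth muscle cells were grown to near confluency on glass coverslips and treated for 24 h, with ethanol as control. Microtubules were stained by indirect immunofluorescence using monoclonal anti-β-tubulin and a fluorescein-conjugated anti-mouse IgG, then imaged by confocal laser scanning microscopy.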

HL-60 [3] = experiment: Cell cycle arrest in HL60 cells assessed as accumulation in […] phase at 6 uM; assay type: functional, Homo sapiens
Method in brief: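 HL-60 cells exposed 24 or 48 h to drug or ethanol vehicle. Nuclei prepared by detergent-trypsin method: citrate/sucrose/DMSO buffer, trypsin, then trypsin inhibitor plus RNase A, then propidium iodide with spermine, 30 min at 4 °C. Filtered, resuspended, DNA content measured by flow cytometry. Percentages given for G0/G1, S and G2/M. Mean ± SEM.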

SK-MEL-28 = experiment: Growth inhibition of SK-MEL-28 cells; assay type: functional; settings: Homo sapiens
RXF 393 = experiment: Growth inhibition of RXF393 cells; assay type: functional; settings: Homo sapiens
MCF7 [4] = experiment: Growth inhibition of Pgp deficient MCF7 cells expressing MRP1; assay type: functional, cell-based; settings: Homo sapiens
Method in brief: (§1)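 NCI/ADR (Pgp-overexpressing) or MCF-7/VP (MRP1-expressing, Pgp-negative) cells were seeded at about 15% confluency and allowed to attach for 24 h. They were then exposed for 48 h to varying compound concentrations, limited by solubility, without added vinca drug. Survival was read by sulforhodamine B binding against ethanol solvent controls. Each value is the mean of three equally treated wells.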

OVCAR-5 = experiment: Growth inhibition of OVCAR5 cells; assay type: functional; settings: Homo sapiens
MCF7 [5] = experiment: Cytotoxicity against human MCF7 cells after 48 hrs by SRB binding assay; assay type: functional, cell-based; settings: MCF7, 48 h
Method in brief: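 Drug-sensitive MCF-7 cells seeded at ~15% confluency and allowed 24 h recovery. Exposed 48 h to graded concentrations. Survival measured by SRB binding as % decrease versus ethanol-vehicle controls, mean of triplicate wells.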

MDA-MB-231 = experiment: Growth inhibition of MDA-MB-231 cells; assay type: functional; settings: Homo sapiens
SF-268 = experiment: Growth inhibition of SF268 cells; assay type: functional; settings: Homo sapiens
SN12C = experiment: Growth inhibition of SN12C cells; assay type: functional; settings: Homo sapiens
HCC 2998 = experiment: Growth inhibition of HCC2998 cells; assay type: functional; settings: Homo sapiens
SF-539 = experiment: Growth inhibition of SF539 cells; assay type: functional; settings: Homo sapiens
T47D = experiment: Growth inhibition of T47D cells; assay type: functional; settings: Homo sapiens
SW-620 = experiment: Growth inhibition of SW620 cells; assay type: functional; settings: Homo sapiens
NCI-H226 = experiment: Growth inhibition of NCI-H226 cells; assay type: functional; settings: Homo sapiens
OVCAR-3 = experiment: Growth inhibition of OVCAR-3 cells; assay type: functional; settings: Homo sapiens
[6] = Growth inhibition of NCI/ADR cells expressing Pgp/MRP1; assay type: functional, cell-based; settings: Homo sapiens, NCI/ADR-RES; method in brief: as §1
MCF7 [7] = experiment: Growth inhibition of MCF7 cells; assay type: functional; settings: Homo sapiens
[8] = Cytotoxicity against MRP1 overexpressing human MCF7/VP cells after 48 hrs by SRB binding assay; assay type: functional, cell-based
Method in brief: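 MCF-7/VP (MRP1-expressing, Pgp-negative) cells seeded at ~15% confluency and allowed 24 h to attach. Exposed 48 h to graded concentrations without vincristine. Survival measured by SRB binding versus ethanol controls.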

SK-MEL-2 = experiment: Growth inhibition of SK-MEL-2 cells; assay type: functional; settings: Homo sapiens
[9] = Cytotoxicity against human T24 cells after 48 hrs by SRB binding assay; assay type: cell-based; settings: T-24, 48 h
SK-MEL-5 = experiment: Growth inhibition of SK-MEL-5 cells; assay type: functional; settings: Homo sapiens
OVCAR-8 = experiment: Growth inhibition of OVCAR8 cells; assay type: functional; settings: Homo sapiens
IGROV-1 = experiment: Growth inhibition of IGROV1 cells; assay type: functional; settings: Homo sapiens
SK-OV-3 = experiment: Growth inhibition of SKOV3 cells; assay type: functional; settings: Homo sapiens
[10] = Growth inhibition of NCI-H322 cells; assay type: functional; settings: Homo sapiens

COc1cc(CCc2cn(Cc3ccccc3)c3nc(N)nc(C)c23)cc(OC)c1OC
GI50 (HL-60 [1]): 64.7 nM
GI50 (PC-3): 47.9 nM
GI50 (SR): 31.4 nM
GI50 (NCI-H460): 162 nM
GI50 (A549): 173 nM
GI50 (MOLT-4): 285 nM
GI50 (Malme-3M): 283 nM
Activity (Bos taurus): Dose-dependent effect
GI50 (M14): 77 nM
Activity (MCF7 [2]): Active
GI50 (HCT-15): 127 nM
GI50 (UO-31): 347 nM
Activity (A10): Dose-dependent effect
Activity (HL-60 [3]): 9.7%
GI50 (SK-MEL-28): > 1000 nM
GI50 (RXF 393): 134 nM
IC50 (MCF7 [4]): 280 nM
GI50 (OVCAR-5): > 1000 nM
IC50 (MCF7 [5]): 300 nM
GI50 (MDA-MB-231): 595 nM
GI50 (SF-268): 669 nM
GI50 (SN12C): 537 nM
GI50 (HCC 2998): 317 nM
GI50 (SF-539): 74.5 nM
GI50 (T47D): 563 nM
GI50 (SW-620): 236 nM
GI50 (NCI-H226): 195 nM
GI50 (OVCAR-3): 28.8 nM
IC50 [6]: 350 nM
GI50 (MCF7 [7]): 118 nM
IC50 [8]: 250 nM
GI50 (SK-MEL-2): 381 nM
IC50 [9]: 280 nM
GI50 (SK-MEL-5): 61.1 nM
GI50 (OVCAR-8): 364 nM
GI50 (IGROV-1): 61.1 nM
GI50 (SK-OV-3): 506 nM
GI50 [10]: 581 nM
